System: U2OS
Assay: Multiplex assay against U2OS
Format: toxicity, cell-based
Settings: human
Summary of the method: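 On a CQ1 microscope at 37°C and 5% CO2, live cells were imaged after compound addition. They had been stained at seeding with Hoechst33342, BioTracker Green Microtubule Cytoskeleton Dye, MitoTracker Red and Annexin V Alexa Fluor 680. CellPathfinder machine-learning gating assigned cells to Hoechst high-intensity objects or normal cells, normal cells to healthy, pyknosed or fragmented nuclei, and pyknosed cells to mitotic or apoptotic. Tubulin, mitochondrial-mass and membrane-permeability phenotypes are per cents of healthy-nucleus cells.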

[1] = 12 h, 1 µM, compound concentration 1 uM, replicate 1
[2] = 12 h, 1 µM, compound concentration 1 uM, replicate 2
[3] = 12 h, 10 µM, compound concentration 10 uM, replicate 1
[4] = 12 h, 10 µM, compound concentration 10 uM, replicate 2
[5] = 24 h, 1 µM, compound concentration 1 uM, replicate 1
[6] = 24 h, 1 µM, compound concentration 1 uM, replicate 2
[7] = 24 h, 10 µM, compound concentration 10 uM, replicate 1
[8] = 24 h, 10 µM, compound concentration 10 uM, replicate 2
[9] = 48 h, 1 µM, compound concentration 1 uM, replicate 1
[10] = 48 h, 1 µM, compound concentration 1 uM, replicate 2
[11] = 48 h, 10 µM, compound concentration 10 uM, replicate 1
[12] = 48 h, 10 µM, compound concentration 10 uM, replicate 2

CN1CCN2c3ncccc3Cc3ccccc3C2C1 (stereo not drawn) [MIRTAZAPINE]
Population Apoptotic (%) [1]: 82%
Population Fragmented Nuclei (%) [1]: 21%
Population Healthy Nuclei (%) [1]: 67%
Population Hoechst High Intensity Objects (%) [1]: 1%
Population Membrane Permeable-Phenotype (%) [1]: 3%
Population Mitochondria Different-Phenotype (%) [1]: 1%
Population Mitotic Cells (%) [1]: 17%
Population Normal (%) [1]: 99%
Population Pyknosed Nuclei (%) [1]: 11%
Population Tubulin-Different-Phenotype (%) [1]: 2%
Total Cell Count [1]: 301
Population Apoptotic (%) [2]: 100%
Population Healthy Nuclei (%) [2]: 72%
Population Membrane Permeable-Phenotype (%) [2]: 5%
Population Mitochondria Different-Phenotype (%) [2]: 6%
Population Mitotic Cells (%) [2]: 0%
Population Normal (%) [2]: 98%
Population Pyknosed Nuclei (%) [2]: 6%
Population Tubulin-Different-Phenotype (%) [2]: 3%
Total Cell Count [2]: 81
Population Apoptotic (%) [3]: 73%
Population Fragmented Nuclei (%) [3]: 19%
Population Healthy Nuclei (%) [3]: 71%
Population Hoechst High Intensity Objects (%) [3]: 3%
Population Membrane Permeable-Phenotype (%) [3]: 6%
Population Mitochondria Different-Phenotype (%) [3]: 5%
Population Mitotic Cells (%) [3]: 26%
Population Normal (%) [3]: 96%
Population Pyknosed Nuclei (%) [3]: 8%
Population Tubulin-Different-Phenotype (%) [3]: 6%
Total Cell Count [3]: 266
Population Apoptotic (%) [4]: 66%
Population Fragmented Nuclei (%) [4]: 13%
Population Healthy Nuclei (%) [4]: 82%
Population Membrane Permeable-Phenotype (%) [4]: 3%
Population Mitochondria Different-Phenotype (%) [4]: 4%
Population Mitotic Cells (%) [4]: 33%
Population Pyknosed Nuclei (%) [4]: 3%
Population Tubulin-Different-Phenotype (%) [4]: 0%
Total Cell Count [4]: 83
Population Apoptotic (%) [5]: 85%
Population Fragmented Nuclei (%) [5]: 15%
Population Healthy Nuclei (%) [5]: 76%
Population Hoechst High Intensity Objects (%) [5]: 2%
Population Membrane Permeable-Phenotype (%) [5]: 5%
Population Mitochondria Different-Phenotype (%) [5]: 3%
Population Mitotic Cells (%) [5]: 14%
Population Normal (%) [5]: 97%
Population Pyknosed Nuclei (%) [5]: 8%
Population Tubulin-Different-Phenotype (%) [5]: 2%
Total Cell Count [5]: 340
Population Apoptotic (%) [6]: 100%
Population Fragmented Nuclei (%) [6]: 26%
Population Healthy Nuclei (%) [6]: 63%
Population Hoechst High Intensity Objects (%) [6]: 3%
Population Membrane Permeable-Phenotype (%) [6]: 3%
Population Mitotic Cells (%) [6]: 0%
Population Normal (%) [6]: 96%
Population Pyknosed Nuclei (%) [6]: 10%
Population Tubulin-Different-Phenotype (%) [6]: 4%
Total Cell Count [6]: 99
Population Apoptotic (%) [7]: 89%
Population Fragmented Nuclei (%) [7]: 18%
Population Healthy Nuclei (%) [7]: 71%
Population Hoechst High Intensity Objects (%) [7]: 2%
Population Membrane Permeable-Phenotype (%) [7]: 4%
Population Mitochondria Different-Phenotype (%) [7]: 2%
Population Mitotic Cells (%) [7]: 10%
Population Normal (%) [7]: 97%
Population Pyknosed Nuclei (%) [7]: 9%
Population Tubulin-Different-Phenotype (%) [7]: 0%
Total Cell Count [7]: 314
Population Apoptotic (%) [8]: 83%
Population Fragmented Nuclei (%) [8]: 9%
Population Healthy Nuclei (%) [8]: 85%
Population Hoechst High Intensity Objects (%) [8]: 0%
Population Membrane Permeable-Phenotype (%) [8]: 5%
Population Mitotic Cells (%) [8]: 16%
Population Normal (%) [8]: 99%
Population Pyknosed Nuclei (%) [8]: 5%
Population Tubulin-Different-Phenotype (%) [8]: 5%
Total Cell Count [8]: 108
Population Apoptotic (%) [9]: 83%
Population Fragmented Nuclei (%) [9]: 12%
Population Healthy Nuclei (%) [9]: 76%
Population Hoechst High Intensity Objects (%) [9]: 2%
Population Membrane Permeable-Phenotype (%) [9]: 4%
Population Mitochondria Different-Phenotype (%) [9]: 2%
Population Mitotic Cells (%) [9]: 16%
Population Normal (%) [9]: 97%
Population Pyknosed Nuclei (%) [9]: 10%
Population Tubulin-Different-Phenotype (%) [9]: 3%
Total Cell Count [9]: 479
Population Apoptotic (%) [10]: 92%
Population Fragmented Nuclei (%) [10]: 20%
Population Healthy Nuclei (%) [10]: 68%
Population Hoechst High Intensity Objects (%) [10]: 4%
Population Membrane Permeable-Phenotype (%) [10]: 8%
Population Mitochondria Different-Phenotype (%) [10]: 4%
Population Mitotic Cells (%) [10]: 7%
Population Normal (%) [10]: 95%
Population Pyknosed Nuclei (%) [10]: 11%
Population Tubulin-Different-Phenotype (%) [10]: 1%
Total Cell Count [10]: 132
Population Apoptotic (%) [11]: 95%
Population Fragmented Nuclei (%) [11]: 15%
Population Healthy Nuclei (%) [11]: 75%
Population Hoechst High Intensity Objects (%) [11]: 2%
Population Membrane Permeable-Phenotype (%) [11]: 7%
Population Mitochondria Different-Phenotype (%) [11]: 4%
Population Mitotic Cells (%) [11]: 5%
Population Normal (%) [11]: 97%
Population Pyknosed Nuclei (%) [11]: 9%
Population Tubulin-Different-Phenotype (%) [11]: 5%
Total Cell Count [11]: 435
Population Apoptotic (%) [12]: 100%
Population Fragmented Nuclei (%) [12]: 12%
Population Healthy Nuclei (%) [12]: 78%
Population Membrane Permeable-Phenotype (%) [12]: 3%
Population Mitochondria Different-Phenotype (%) [12]: 3%
Population Mitotic Cells (%) [12]: 0%
Population Tubulin-Different-Phenotype (%) [12]: 3%
Total Cell Count [12]: 170
